Results taken from paper PMC5175369 (Nucleic Acids Research, 2016).
“And” between values parts separate entries of the source, which are not always exact repeats. Equal entries are not always repeated. Marks after values point to notes of the source that are not given here.

Tests used:
mouse eIF4E = conditions: 20°C, cited from earlier work; for ΔG°: Gibbs free energy of binding; for KAS (cap–eIF4E): equilibrium association constant, mouse eIF4E
S. pombe Dcp1/2 complex = assay: Decapping assay of short capped transcripts with SpDcp1/2; assay type: biochemical, Schizosaccharomyces pombe; conditions: 34 nt RNA capped with the analog, SpDcp1/2 complex, 30°C
Procedure, shortened: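 Short 34-nt capped RNAs were transcribed with […] from EcoRI-linearized pSP-luc+. NTPs were 0.1 mM final and cap dinucleotide 0.5 mM final, for 45 min at 37°C, then DNase-treated and column-purified. 20 ng RNA was digested with 50 or 200 nM S. pombe Dcp1/2 in 10 mM Hepes pH 7.5, 100 mM KOAc, 2 mM Mg(OAc)2, 2 mM DTT at 30°C. No-enzyme controls were run. Products were separated on 15% PAGE/7 M urea with SYBR Gold. Decapping % is upper-band loss over upper plus lower bands, mean ± SD of two experiments.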

[1] = tested on: rabbit reticulocyte lysates (RRLs); assay: Translation efficiency of capped luciferase mRNA in RRL; assay type: biochemical; conditions: for relative cap-dependent translation efficiency: ApppG-capped mRNA translation subtracted before normalization to m^7GpppG; for relative translation efficiency: luciferase mRNA capped with the analog, normalized to m^7GpppG-capped mRNA
Procedure, shortened: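 Capped, polyadenylated luciferase mRNAs were made with SP6 polymerase from a PCR template, then DNase-treated and purified. Flexi RRL (40% lysate, 0.01 mM amino acids, 1 mM Mg acetate, 190 mM K acetate) was preincubated 60 min at 30°C, then translated 60 min at 30°C with four mRNA concentrations. Luminescence versus mRNA was linearly fitted and normalized to m7GpppG-capped mRNA, optionally after subtracting ApppG-capped mRNA. Means are from 2–3 repeats of each of two mRNA syntheses.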

mammalian cells = conditions: mRNA capped with the analog; cited from earlier work

Compound	ΔG° (mouse eIF4E)	KAS (cap–eIF4E) (mouse eIF4E)	Decapping % 5 min (S. pombe Dcp1/2 complex) [%]	Decapping % 15 min (S. pombe Dcp1/2 complex) [%]	Decapping % 30 min (S. pombe Dcp1/2 complex) [%]	relative cap-dependent translation efficiency [1]	relative translation efficiency [1]	mRNA half-life (mammalian cells) [min]
COC1C(O)[C@@H](COP(=O)(O)OP(=O)([S-])OP(=O)(O)OP(=O)(O)OC[C@H]2O[C@@H](n3cnc4c(=O)[nH]c(N)nc43)C(O)C2O)O[C@H]1n1c[n+](C)c2c(O)nc(N)nc21 (mixture of isomers) [m2^7,2′-OGppSppG D1D2, m2^7,2′-OGppSppG]	−11.33 ± 0.02^c kcal·mol^−1	282 ± 12^c μM^−1	57.9 ± 14.6	65.6 ± 18.0	71.6 ± 17.2	2.80 ± 0.83	2.51 ± 0.59	
CO[C@@H]1[C@H](O)[C@@H](COP(=O)([O-])OP(O)(=S)OP(=O)(O)OC[C@H]2O[C@@H](n3cnc4c(=O)[nH]c(N)nc43)[C@H](O)[C@@H]2O)O[C@H]1[n+]1cn(C)c2c(=O)[nH]c(N)nc21 (single isomer, unassigned) [m2^7,2′-OGppSpG D1, m2^7,2′-OGppSpG]	−10.23 ± 0.02^a kcal·mol^−1	43.1 ± 1.4 μM^−1 and 43.1 ± 1.4^a μM^−1	47.5 ± 9.0	56.1 ± 11.5	60.9 ± 12.1	2.27 ± 0.10	2.07 ± 0.18	185 ± 20
CO[C@@H]1[C@H](O)[C@@H](COP(=O)([O-])OP(O)(=S)OP(=O)(O)OC[C@H]2O[C@@H](n3cnc4c(=O)[nH]c(N)nc43)[C@H](O)[C@@H]2O)O[C@H]1[n+]1cn(C)c2c(=O)[nH]c(N)nc21 (single isomer, unassigned) [m2^7,2′-OGppSpG D2, m2^7,2′-OGppSpG]	−9.77 ± 0.07^a kcal·mol^−1	19.3 ± 2.2^a μM^−1	47.3 ± 10.6	51.4 ± 15.6	57.4 ± 10.7	2.83 ± 0.26	2.54 ± 0.66	257 ± 4
Nc1nc2c(ncn2[C@@H]2O[C@H](COP(=O)(O)OP(=O)(O)OP(=O)(O)OC[C@H]3O[C@@H](n4cnc5c(N)ncnc54)[C@H](O)[C@@H]3O)[C@@H](O)[C@H]2O)c(=O)[nH]1 [ApppG]						0.00	0.16 ± 0.04	
CO[C@@H]1[C@H](O)[C@@H](COP(=O)(O)OP(=O)([O-])OP(=O)(O)OC[C@H]2O[C@@H](n3cnc4c(=O)[nH]c(N)nc43)[C@H](O)[C@@H]2O)O[C@H]1n1c[n+](C)c2c(O)nc(N)nc21 [m2^7,2′-OGpppG]	−9.42 ± 0.02^b kcal·mol^−1		68.9 ± 0.4	78.6 ± 2.4	79.7 ± 7.5	1.96 ± 0.43	1.81 ± 0.32	155 ± 9
CO[C@@H]1[C@H](O)[C@@H](COP(=O)(O)OP(=O)([O-])OP(=O)(O)OP(=O)(O)OC[C@H]2O[C@@H](n3cnc4c(=O)[nH]c(N)nc43)[C@H](O)[C@@H]2O)O[C@H]1n1c[n+](C)c2c(O)nc(N)nc21 [m2^7,2′-OGppppG]	−10.73 ± 0.04^b kcal·mol^−1	99.8 ± 6.0^b μM^−1	73.4 ± 7.6	78.4 ± 9.4	82.9 ± 11.3	1.94 ± 0.56	1.79 ± 0.43	
CO[C@H]1[C@@H](O)[C@H]([n+]2cn(C)c3c(=O)[nH]c(N)nc32)O[C@@H]1COP(=O)([O-])OP(=O)(O)OP(=O)(O)OC[C@H]1O[C@@H](n2cnc3c(=O)[nH]c(N)nc32)[C@H](O)[C@@H]1O [m2^7,3′-OGpppG]	−9.40 ± 0.02^a kcal·mol^−1	10.2 ± 0.3^a μM^−1				1.99 ± 0.81	1.83 ± 0.64	
C[n+]1cn(C2OC(COP(=O)(O)OP(=O)(O)OP(=O)(O)OP(=O)(O)OP(=O)(O)OCC3OC(n4cnc5c(=O)[nH]c(N)nc54)C(O)C3O)C(O)C2O)c2nc(N)[nH]c(=O)c21 (stereo not drawn) [m^7Gp5G]	−11.71 ± 0.06^b kcal·mol^−1	543 ± 55^b μM^−1						
Cn1c[n+]([C@@H]2O[C@H](COP(=O)(O)OP(=O)([O-])OP(=O)(O)OC[C@H]3O[C@@H](n4cnc5c(=O)[nH]c(N)nc54)[C@H](O)[C@@H]3O)[C@@H](O)[C@H]2O)c2nc(N)[nH]c(=O)c21 [m^7GpppG]	−9.35 ± 0.03^a kcal·mol^−1	9.4 ± 0.4 μM^−1 and 9.4 ± 0.4^a μM^−1				1	1	
m2^7,2′-OGpppSpG [m2^7,2′-OGpppSpG D1D2]	−10.99 ± 0.01^c kcal·mol^−1	158 ± 2^c μM^−1	72.7 ± 1.9	78.3 ± 1.0	79.5 ± 3.5			
